Measured values published in ChEMBL document CHEMBL4613267, “Novel Potent Muscarinic Receptor Antagonists: Investigation on the Nature of Lipophilic Substituents in the 5- and/or 6-Positions of the 1,4-Dioxane Nucleus” (J Med Chem, 2020).
The source made the active and inactive calls. The calls are words filed in the database; no cut-off is given here.

What was measured:
[1] = target: T1, Muscarinic acetylcholine receptor (Mus musculus) (UniProt Q920H4+Q9ERZ4+P12657+P32211+Q9ERZ3); assay: Activity at muscarinic receptor in BALB/c mouse MSC assessed as reduction in cell viability at 10^-4M incubated for 24 hrs by Cell-titer 96 aqueous one solution reagent based assay
Method in brief: (§1)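 Bone-marrow MSCs from mouse, cultured for 2 weeks, then seeded at 5,000 cells/well in DMEM with 10% heat-inactivated FCS. Exposed to compound at 10–4 to 10–10 M for 24 h, with vehicle (DMSO) and untreated controls. Viability read by MTS reagent (2 h, 5% CO2) as absorbance at 490 nm. Mean ± SEM of four independent experiments.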

[2] = target: T1, Muscarinic acetylcholine receptor (Mus musculus); assay: Activity at muscarinic receptor in BALB/c mouse MSC assessed as increase in cell viability at 10^-10M incubated for 24 hrs by Cell-titer 96 aqueous one solution reagent based assay; method in brief: as §1
[3] = target: T1, Muscarinic acetylcholine receptor (Mus musculus); settings: BALB/c, 10^-10M
[4] = target: T1, Muscarinic acetylcholine receptor (Mus musculus); assay: Antagonist activity at muscarinic receptor in BALB/c mouse MSC assessed as inhibition of carbachol-induced increase in cell viability at 10^-4 to 10^-10M incubated for 24 hrs by Cell-titer 96 aqueous one solution reagent based assay
Method in brief: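 Mouse bone-marrow MSCs kept as adherent cultures, with medium changes, for 2 weeks, then plated at 5,000 cells/well in DMEM with 10% HIFCS. Antagonist (10–4 to 10–10 M) given for 1 h, medium replaced, then carbachol 10–10 M for 24 h. Viability read by MTS, 2 h incubation, absorbance 490 nm. Controls were vehicle (DMSO) and untreated cells. Four independent experiments, mean ± SEM.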

[5] = target: T2, Muscarinic acetylcholine receptor M1 (Homo sapiens, UniProt P11229); assay: Displacement of [3H]NMS from human recombinant muscarinic receptor M1 expressed in CHO-K1 cell membranes incubated for 2 hrs by scintillation counting method
T2 sequence (P11229 whole entry): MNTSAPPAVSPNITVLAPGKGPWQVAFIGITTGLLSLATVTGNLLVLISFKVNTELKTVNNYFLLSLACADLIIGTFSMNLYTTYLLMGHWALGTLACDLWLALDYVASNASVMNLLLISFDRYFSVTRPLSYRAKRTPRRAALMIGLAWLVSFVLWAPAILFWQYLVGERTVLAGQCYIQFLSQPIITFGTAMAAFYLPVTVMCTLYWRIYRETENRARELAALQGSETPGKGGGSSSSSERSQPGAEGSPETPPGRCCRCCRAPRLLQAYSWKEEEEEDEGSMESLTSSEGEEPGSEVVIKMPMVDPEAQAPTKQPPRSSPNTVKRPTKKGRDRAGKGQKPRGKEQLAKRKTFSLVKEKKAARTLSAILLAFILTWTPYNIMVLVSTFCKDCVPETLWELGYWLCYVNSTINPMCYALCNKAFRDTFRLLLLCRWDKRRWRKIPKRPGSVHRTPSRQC
Method in brief: (§2)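 Membranes from CHO-K1 cells stably expressing each human subtype, homogenised in 25 mM sodium phosphate, 5 mM MgCl2, pH 7.4. About 25–70 μg/mL protein incubated with 0.2 nM [3H]NMS and test compound for 2 h at r.t. Nonspecific binding defined with 10 μM atropine. Filtration, then counting. Four-parameter logistic fit gave IC50, converted to Ki. Mean ± S.E.M. of ≥3 experiments in duplicate.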

[6] = target: T3, Muscarinic acetylcholine receptor M2 (Homo sapiens, UniProt P08172); assay: Displacement of [3H]NMS from human recombinant muscarinic receptor M2 expressed in CHO-K1 cell membranes incubated for 2 hrs by scintillation counting method; method in brief: as §2
T3 sequence (P08172 whole entry): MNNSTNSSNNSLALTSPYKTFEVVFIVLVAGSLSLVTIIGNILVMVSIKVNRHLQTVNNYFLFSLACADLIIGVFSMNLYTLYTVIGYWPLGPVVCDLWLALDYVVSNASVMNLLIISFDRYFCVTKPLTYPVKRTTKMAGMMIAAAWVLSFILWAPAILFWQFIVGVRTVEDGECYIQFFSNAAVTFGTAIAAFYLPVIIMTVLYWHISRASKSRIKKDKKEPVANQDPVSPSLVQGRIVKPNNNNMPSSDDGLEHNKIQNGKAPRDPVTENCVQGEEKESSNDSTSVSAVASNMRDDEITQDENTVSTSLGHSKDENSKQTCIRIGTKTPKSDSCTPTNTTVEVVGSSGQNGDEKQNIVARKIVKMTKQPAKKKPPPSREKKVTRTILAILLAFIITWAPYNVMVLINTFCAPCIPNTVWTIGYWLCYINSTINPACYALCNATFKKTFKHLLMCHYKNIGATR

[7] = target: Muscarinic acetylcholine receptor M3 (Homo sapiens, UniProt P20309); assay: Displacement of [3H]NMS from human recombinant muscarinic receptor M3 expressed in CHO-K1 cell membranes incubated for 2 hrs by scintillation counting method; method in brief: as §2
[8] = target: T4, Muscarinic acetylcholine receptor M4 (Homo sapiens, UniProt P08173); assay: Displacement of [3H]NMS from human recombinant muscarinic receptor M4 expressed in CHO-K1 cell membranes incubated for 2 hrs by scintillation counting method
T4 sequence (P08173 whole entry): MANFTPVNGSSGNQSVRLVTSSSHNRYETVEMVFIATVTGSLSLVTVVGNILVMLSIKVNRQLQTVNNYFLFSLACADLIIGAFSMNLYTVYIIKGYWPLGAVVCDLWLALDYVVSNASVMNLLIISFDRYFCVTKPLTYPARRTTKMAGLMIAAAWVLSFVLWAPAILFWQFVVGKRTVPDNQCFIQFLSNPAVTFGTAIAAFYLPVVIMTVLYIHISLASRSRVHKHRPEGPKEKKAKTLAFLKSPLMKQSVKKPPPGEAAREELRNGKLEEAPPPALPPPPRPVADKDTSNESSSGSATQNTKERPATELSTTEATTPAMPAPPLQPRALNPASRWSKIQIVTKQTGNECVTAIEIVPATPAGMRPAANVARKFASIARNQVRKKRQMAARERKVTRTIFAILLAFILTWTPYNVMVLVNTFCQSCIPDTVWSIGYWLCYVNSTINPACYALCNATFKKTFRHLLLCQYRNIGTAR
Method in brief: (§3)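 CHO-K1 membranes stably expressing hM4 or hM5, at about 25–70 μg/mL protein, in 25 mM sodium phosphate with 5 mM MgCl2, pH 7.4. Competition with 0.2 nM [3H]NMS for 2 h at r.t.; nonspecific binding defined with 10 μM atropine. Filtration, then scintillation counting. IC50 from four-parameter logistic fit, converted to Ki. Mean ± S.E.M. of ≥3 experiments, each in duplicate.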

[9] = target: T5, Muscarinic acetylcholine receptor M5 (Homo sapiens, UniProt P08912); assay: Displacement of [3H]NMS from human recombinant muscarinic receptor M5 expressed in CHO-K1 cell membranes incubated for 2 hrs by scintillation counting method; method in brief: as §3
T5 sequence (P08912 whole entry): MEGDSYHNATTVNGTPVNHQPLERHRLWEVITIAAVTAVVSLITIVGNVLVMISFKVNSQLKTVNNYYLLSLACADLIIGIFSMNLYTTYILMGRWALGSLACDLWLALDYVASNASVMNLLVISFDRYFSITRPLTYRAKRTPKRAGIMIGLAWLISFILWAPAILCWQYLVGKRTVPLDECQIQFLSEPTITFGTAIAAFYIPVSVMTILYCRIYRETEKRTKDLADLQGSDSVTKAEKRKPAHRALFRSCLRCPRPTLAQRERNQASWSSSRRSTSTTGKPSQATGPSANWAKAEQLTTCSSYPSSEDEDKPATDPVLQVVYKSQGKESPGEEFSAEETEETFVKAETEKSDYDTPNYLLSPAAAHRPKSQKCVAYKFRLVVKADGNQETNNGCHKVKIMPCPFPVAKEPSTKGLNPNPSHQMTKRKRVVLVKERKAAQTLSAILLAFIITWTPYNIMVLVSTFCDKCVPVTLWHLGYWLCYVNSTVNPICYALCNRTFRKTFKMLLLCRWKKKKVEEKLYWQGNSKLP

Sequence of Muscarinic acetylcholine receptor M3 (P20309 whole entry): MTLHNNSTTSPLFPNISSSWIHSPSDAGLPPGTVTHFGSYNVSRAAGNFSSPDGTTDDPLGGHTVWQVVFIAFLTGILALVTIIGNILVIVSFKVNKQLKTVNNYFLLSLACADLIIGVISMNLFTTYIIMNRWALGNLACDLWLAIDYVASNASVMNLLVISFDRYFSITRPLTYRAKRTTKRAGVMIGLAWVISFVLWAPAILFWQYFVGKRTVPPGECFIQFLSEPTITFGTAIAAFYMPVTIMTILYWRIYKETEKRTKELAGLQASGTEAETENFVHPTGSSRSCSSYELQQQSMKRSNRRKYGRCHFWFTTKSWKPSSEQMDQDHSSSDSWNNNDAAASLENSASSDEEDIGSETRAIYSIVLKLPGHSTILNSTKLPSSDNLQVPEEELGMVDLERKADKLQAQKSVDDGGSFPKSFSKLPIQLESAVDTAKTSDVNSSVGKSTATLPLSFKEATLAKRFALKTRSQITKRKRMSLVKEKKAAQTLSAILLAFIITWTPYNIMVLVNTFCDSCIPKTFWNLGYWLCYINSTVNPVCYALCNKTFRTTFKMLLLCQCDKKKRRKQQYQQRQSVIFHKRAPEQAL

## CN1[C@@H]2CC[C@H]1C[C@@H](OC(=O)C(CO)c1ccccc1)C2 (stereo partly specified)
[1]
  Activity: Active
[2]
  Activity: Active
[3]
  inhibition: Active

## C[N+](C)(C)C[C@@H]1COC[C@](c2ccccc2)(C2CCCCC2)O1 (relative stereo)
[1]
  Activity: Active
[2]
  Activity: Active
[4]
  inhibition: Active

## O=C(O[C@H]1C[C@H]2CC[C@@H](C1)[N+]21CCCC1)C(O)(c1ccccc1)c1ccccc1 [TROSPIUM CHLORIDE]
[5]
  Ki: 3.47 nM
[6]
  Ki: 1.15 nM
[7]
  Ki: 1.02 nM
[8]
  Ki: 1.45 nM
[9]
  Ki: 6.03 nM
